FLuc inhib CS: Photinus pyralis luciferase inhibition counter-screen. ATPLite firefly luciferase biochemical luminescence, 10 min. inhibition, % at 10 µM. 1.5% of 200,000 active. AID 1006;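 active means inhibition above about 50% when tested at 10 µM, limit read from the data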
Target sequence (P08659 whole entry, looked up): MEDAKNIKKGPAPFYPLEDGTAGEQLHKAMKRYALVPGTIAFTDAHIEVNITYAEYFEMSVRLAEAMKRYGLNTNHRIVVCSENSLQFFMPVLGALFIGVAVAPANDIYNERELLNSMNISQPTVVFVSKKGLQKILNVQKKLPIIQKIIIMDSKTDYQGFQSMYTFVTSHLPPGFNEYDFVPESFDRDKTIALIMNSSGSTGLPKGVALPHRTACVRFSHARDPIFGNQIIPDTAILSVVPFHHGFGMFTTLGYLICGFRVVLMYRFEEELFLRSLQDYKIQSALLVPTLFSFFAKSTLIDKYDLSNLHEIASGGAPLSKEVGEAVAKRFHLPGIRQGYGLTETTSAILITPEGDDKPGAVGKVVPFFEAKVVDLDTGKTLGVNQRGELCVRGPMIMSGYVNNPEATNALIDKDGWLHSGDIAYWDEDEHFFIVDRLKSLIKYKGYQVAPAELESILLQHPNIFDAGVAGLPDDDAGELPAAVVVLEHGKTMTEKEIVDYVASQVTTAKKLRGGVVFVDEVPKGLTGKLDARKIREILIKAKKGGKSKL
STAT1 activator: increases IFN-gamma driven STAT1 reporter signal. 2.6% of 200,000 active. activation (% of control), % at 5.5 µM. AID 932. NIH 3T3 STAT1-luciferase reporter, luminescence; 100% = IFN-gamma alone, no compound;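 active means activation above the screen-wide mean activation plus 3 SD, cut at about 130% in these data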
APP 5'UTR act: APP 5'UTR luciferase reporter activation; SH-SY5Y APP 5'UTR luciferase reporter, luminescence; zero percent = DMSO vehicle wells; activation, % at 2 µM; 1% of 190,000 active;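 active means activation above a set limit, based on mean plus 3 SD of controls, cut at about 140% in these data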
SDO1 yeast rescue: restores growth of sdo1-depleted yeast | S. cerevisiae sdo1-depleted JHY4D growth rescue, OD600 30 h; hits give high values; pdr5 snq2 efflux-pump mutant strain | z-score at 10 µM | 0.21% of 140,000 active;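 active means z-score above 3 at both the 24 hr and the 30 hr optical density reads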
NF-kB expr up: compounds increasing NF-kB expression in human neuronal cells; NF-kB reporter expression; hits give high values; 1.6% of 190,000 active; fold change at 12.5 µM; in the data active means fold change above about 3.3
FLuc stim CS: affects firefly luciferase, flagging false hits in luciferase stimulation screens | P08659 | ATPlite luciferase biochemical, luminescence, 10 min; 0 = ATP-free wells, 1 = DMSO control | activation factor at 10 µM | 200,000 tested, under 10 active | AID 1027;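 active means luciferase activation factor, scaled between plate controls, of at least 2 with compound at 10 µM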
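Material: luciferase plus luciferin reagent, cell-free. Medium: PBS buffer for ATP. Also added: ATP substrate, dispensed from a 10.24 µM working solution in PBS. Doses: test compounds dosed from 2 mM stocks in 100% DMSO. Incubation: 10 min post-reagent at room temperature. Technique: light output (luminescence). Read-out basis: luminescence gain marking luciferase activators.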
STAT1 activ conf: STAT1 activation, confirmation assay. AID 1262. shares compounds with STAT1 activator. 97% of 1,200 active. NIH 3T3 STAT1-luciferase reporter, IFN-gamma potentiation, luminescence; 100% = IFN-gamma EC80 alone, no compound. activation (% of control), % at 5.7 µM;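 active means activation above a set limit carried over from the earlier primary STAT1 screen, cut at about 140% in these data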
NFkB act: counter-screen for STAT1 activators: NF-kappaB activation; 43% of 1,200 active; activation (% of control), % at 5.7 µM; HEK293T NF-kB luciferase reporter, TNF-alpha stimulated, luminescence; 100% = TNF-alpha with vehicle only; shares compounds with STAT1 activator;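 active means activation above the mean of solvent-only control wells plus 3 SD, set per campaign, cut at about 130% in these data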;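 further: TNF-alpha given at a submaximal dose yielding about 80% of full reporter signal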
STAT3 act 2: activates human STAT3, counter-screen to STAT1 activators; 46% of 1,200 active; shares compounds with STAT1 activator; activation (% of control), % at 5.7 µM; U3A cells STAT3-luciferase reporter, IL-6, luminescence; cells lack STAT1; 100 = IL-6 alone, no compound effect;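 active means activation above the solvent-only control well mean plus 3 SD, set per plate batch, cut at about 110% in these data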;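 further: higher means more STAT3 reporter activation so hits are non-selective activators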
Numbers stand for hits; - = inactive; . = not tested or not shown. Most compounds without a hit are left out; they make up all but 4.3% or so of the library.

SMILES	FLuc inhib CS	STAT1 activator	APP 5'UTR act	SDO1 yeast rescue	NF-kB expr up	FLuc stim CS	STAT1 activ conf	NFkB act	STAT3 act 2
O=C(Nc1ccc2c(c1)CCC2)c1cccc(F)c1	-	162.5	169.7	-	6.8	-	202.3	-	-
CCc1nc2ccccc2c(NC(=O)CN2CC(C)CC(C)C2)c1C (configuration not stated)	-	-	-	.	-	-	.	.	.
O=C(Nc1ccc2c(c1)OCCO2)c1cccs1	69.6	152.9	142.1	-	5.23	-	172.9	-	-
COc1ccc(C(=O)/C=C/C(=O)N(CC(=O)NC2CCCCC2)Cc2ccc(F)cc2)c(O)c1	-	-	-	.	-	-	.	.	.
COc1ccc(NC(C)=O)c(C)c1	-	-	-	.	-	-	.	.	.
N#C/C(=C\c1ccc(Cl)cc1)c1nc2ncccc2[nH]1	-	-	-	-	-	-	.	.	.
O=C(Nc1ccc2c(c1)OCO2)c1ccc(Br)s1	60.9	181.3	161.8	-	10.1	-	203.5	-	131.6
CCn1nnnc1SCC(=O)Nc1nc2ccc(OC)cc2s1	-	-	-	-	-	-	.	.	.
CCOC(=O)COc1ccccc1C1Nc2ccccc2C(=O)N1c1cccc(Cl)c1 (configuration not stated)	-	-	-	-	-	-	.	.	.
CC(=O)c1ccc(NC(=O)c2cccs2)cc1	-	-	-	-	-	-	.	.	.
CCOC(=O)c1c(C)[nH]c(N=Nc2cccc(OC)c2)c1C	-	198.4	253.3	.	-	-	235.3	143.7	-
O=C(O)c1ccc(N/N=C/c2ccc(F)c(F)c2)cc1	-	161.9	159.0	-	5.28	-	211.3	-	128.6
COc1ccc(-c2csc(N3C(=O)C4C5c6ccccc6C(c6ccccc65)[C@@H]4C3=O)n2)cc1 (some centres not stated)	-	-	-	-	-	-	.	.	.
CCCCOc1ccc(-c2csc(N)n2)cc1[N+](=O)[O-]	-	155.9	141.5	-	5.36	-	192.4	140.8	-
CSc1ncccc1-c1nc2ccccc2[nH]1	-	-	-	-	-	-	.	.	.
Cn1c(C(=O)Nc2ccc3c(c2)OCO3)cc2sccc21	53.2	193.0	153.3	-	8.88	-	210.4	146.7	141.6
Clc1ccc(-c2nnc(-c3ccccc3Cl)o2)cc1	74.3	161.4	201.7	-	5.31	-	218.3	-	-
CCCCn1c(/N=C/c2ccc3c(c2)OCO3)nc2ccccc21	-	-	-	-	-	-	.	.	.
O=C(c1ccc(F)cc1)c1cc2ccccc2o1	-	156.7	-	-	3.6	-	174.3	-	-
Cc1ccc2nc(N3C(=O)C(O)=C(C(=O)c4cc5ccccc5o4)C3c3cccs3)sc2c1 (configuration not stated)	-	153.8	160.4	-	3.7	-	162.4	-	123.1
N#CC(=C1CCCC1)c1nc(-c2ccccc2)cs1	54.2	166.2	-	-	8.05	-	215.5	154.1	122.5
COC(=O)Nc1ccc(S(=O)(=O)N2CCC(C(=O)NC3CCCCC3)CC2)cc1	-	-	-	.	-	-	.	.	.
O=C(Nc1ccc2c(c1)CCC2)c1ccccc1Br	-	154.5	218.9	.	-	-	218.2	138.1	112.1
O=c1cc(-c2ccncc2)oc2ccccc12	-	-	-	-	-	-	.	.	.
COc1ccc2cc(CCNC(=O)c3cccs3)c(=O)[nH]c2c1	-	159	-	-	6.1	-	193	140	-
SMILES	FLuc inhib CS	STAT1 activator	APP 5'UTR act	SDO1 yeast rescue	NF-kB expr up	FLuc stim CS	STAT1 activ conf	NFkB act	STAT3 act 2
Brc1ccc(-c2nnc(-c3ccco3)o2)cc1	-	154.6	-	-	-	-	180.6	-	-
CCc1ccc(NC(=O)c2cnn(-c3ccccc3)c2C)cc1	-	185	155	-	5.9	-	252	-	-
COc1ccc(OC)c(NC(=O)c2cnc3ccccn3c2=O)c1	.	-	-	.	.	.	.	.	.
CCC(=O)OCn1nnc2ccccc2c1=O	-	-	-	.	-	-	.	.	.
COc1ccc(C(=O)Nc2ccc(C(=O)NCCc3ccccc3)cc2)cc1	-	-	-	.	-	-	.	.	.
CCN(CC)CCOC(=O)c1ccc(NC(=O)c2cn(-c3ccccc3)nc2-c2cccs2)cc1	-	155.0	-	.	-	-	-	-	-
Cc1ccccc1/C(N)=N/OC(=O)c1ccc(F)cc1	92.5	183.0	-	.	.	-	174.1	135.3	-
CS(=O)(=O)c1nc(-c2ccc(Br)cc2)cc(-c2ccccc2)c1C#N	-	-	-	-	-	-	.	.	.
CN1OCC(S(=O)(=O)c2ccccc2)C1c1ccccc1 (configuration not stated)	-	-	-	.	-	-	.	.	.
O=c1cc(-c2ccccc2Cl)oc2ccc([N+](=O)[O-])c(O)c12	-	-	-	-	-	-	.	.	.
CCC(C)(C(=O)NC1CCCC1)N(C(=O)Cc1cccs1)c1c(C)n(C)n(-c2ccccc2)c1=O (configuration not stated)	-	-	-	.	-	-	.	.	.
Cc1ccc(-c2cnc(-c3ccncc3)o2)cc1	-	153.1	-	-	-	-	154.3	-	-
N#Cc1ccc(CSc2nnc(NC(=O)CN3C(=O)C4CC=CCC4C3=O)s2)cc1 (configuration not stated)	-	-	-	-	-	-	.	.	.
COc1cc(/C=N/NC(=O)CN2CCCCC2)ccc1OCc1ccc(Br)cc1	-	175.6	-	-	4.48	-	177.9	136.3	119.2
N/C(=N\c1nc2ccccc2o1)NC(=O)c1ccccc1F	-	150.8	-	-	-	-	161.9	-	119.1
C=CCNC(=O)c1cc(-c2ccc(Br)cc2)on1	-	160.3	-	-	-	-	170.6	-	-
CCCNC(=O)c1cc(-c2ccc(OC)cc2)on1	-	152.5	-	-	6.8	-	170.5	134.2	-
COc1cccc2cc(/C(=N/O)c3ccc(Br)cc3)oc12	-	-	-	.	-	-	.	.	.
C#CCN1C(=O)S/C(=C/c2cc(C)n(CC)c2C)C1=O	-	199.4	-	-	-	-	239.2	133.6	-
O=C(Nc1cccc([N+](=O)[O-])c1)Nc1ccc2c(c1)OCCO2	-	155.7	-	.	3.57	-	195.5	137.1	136.3
CC1(C)Cc2nc3sc(C(=O)O)c(N)c3cc2CS1	-	-	-	.	-	-	.	.	.
COc1ccc(Nc2nc(Cl)nc(N3CCN(c4ccc(OC)cc4)CC3)n2)cc1	-	-	-	.	-	-	.	.	.
